One block for each molecule: values may come before it. Activity calls are given as the source filed them. The calls are words filed in the database; no cut-off is given here.
Columns and labels:
Assay type in all cases: cell-based
[1] = target: T1, Protein cereblon/Histone deacetylase 1 (Homo sapiens) (UniProt Q13547+Q96SW2); experiment: Induction of CRBN ubiquitin ligase-mediated HDAC1 degradation in human MCF7 cells assessed as decrease in HDAC1 levels at 5 uM after 12 hrs by immunoblotting analysis
Procedure, shortened: (§1)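 MCF-7 cells exposed to bifunctional degraders at 5 µM for 12 h. Whole-cell lysate run on SDS-PAGE and immunoblotted for HDAC1, HDAC2, HDAC4 and HDAC6.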

[2] = target: T2, Protein cereblon/Protein deacetylase HDAC6 (Homo sapiens, UniProt Q9UBN7+Q96SW2); experiment: Induction of CRBN ubiquitin ligase-mediated HDAC6 degradation in human MCF7 cells assessed as decrease in HDAC6 levels at 5 uM after 12 hrs by immunoblotting analysis; procedure, shortened: as §1
Target sequence in this assay (Q96SW2 whole entry, looked up): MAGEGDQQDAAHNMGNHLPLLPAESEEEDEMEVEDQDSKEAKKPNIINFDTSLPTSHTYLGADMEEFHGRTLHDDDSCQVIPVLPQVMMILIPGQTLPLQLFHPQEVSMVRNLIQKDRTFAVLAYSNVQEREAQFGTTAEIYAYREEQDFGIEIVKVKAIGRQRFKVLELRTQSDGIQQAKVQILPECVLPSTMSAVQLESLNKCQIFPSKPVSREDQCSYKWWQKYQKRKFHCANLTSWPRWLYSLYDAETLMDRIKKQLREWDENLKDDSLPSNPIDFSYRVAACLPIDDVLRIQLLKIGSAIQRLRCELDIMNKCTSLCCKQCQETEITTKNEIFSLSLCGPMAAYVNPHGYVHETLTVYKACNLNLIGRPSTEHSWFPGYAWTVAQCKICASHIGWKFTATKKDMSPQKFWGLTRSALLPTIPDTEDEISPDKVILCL
Target sequence in this assay (Q9UBN7 whole entry, looked up): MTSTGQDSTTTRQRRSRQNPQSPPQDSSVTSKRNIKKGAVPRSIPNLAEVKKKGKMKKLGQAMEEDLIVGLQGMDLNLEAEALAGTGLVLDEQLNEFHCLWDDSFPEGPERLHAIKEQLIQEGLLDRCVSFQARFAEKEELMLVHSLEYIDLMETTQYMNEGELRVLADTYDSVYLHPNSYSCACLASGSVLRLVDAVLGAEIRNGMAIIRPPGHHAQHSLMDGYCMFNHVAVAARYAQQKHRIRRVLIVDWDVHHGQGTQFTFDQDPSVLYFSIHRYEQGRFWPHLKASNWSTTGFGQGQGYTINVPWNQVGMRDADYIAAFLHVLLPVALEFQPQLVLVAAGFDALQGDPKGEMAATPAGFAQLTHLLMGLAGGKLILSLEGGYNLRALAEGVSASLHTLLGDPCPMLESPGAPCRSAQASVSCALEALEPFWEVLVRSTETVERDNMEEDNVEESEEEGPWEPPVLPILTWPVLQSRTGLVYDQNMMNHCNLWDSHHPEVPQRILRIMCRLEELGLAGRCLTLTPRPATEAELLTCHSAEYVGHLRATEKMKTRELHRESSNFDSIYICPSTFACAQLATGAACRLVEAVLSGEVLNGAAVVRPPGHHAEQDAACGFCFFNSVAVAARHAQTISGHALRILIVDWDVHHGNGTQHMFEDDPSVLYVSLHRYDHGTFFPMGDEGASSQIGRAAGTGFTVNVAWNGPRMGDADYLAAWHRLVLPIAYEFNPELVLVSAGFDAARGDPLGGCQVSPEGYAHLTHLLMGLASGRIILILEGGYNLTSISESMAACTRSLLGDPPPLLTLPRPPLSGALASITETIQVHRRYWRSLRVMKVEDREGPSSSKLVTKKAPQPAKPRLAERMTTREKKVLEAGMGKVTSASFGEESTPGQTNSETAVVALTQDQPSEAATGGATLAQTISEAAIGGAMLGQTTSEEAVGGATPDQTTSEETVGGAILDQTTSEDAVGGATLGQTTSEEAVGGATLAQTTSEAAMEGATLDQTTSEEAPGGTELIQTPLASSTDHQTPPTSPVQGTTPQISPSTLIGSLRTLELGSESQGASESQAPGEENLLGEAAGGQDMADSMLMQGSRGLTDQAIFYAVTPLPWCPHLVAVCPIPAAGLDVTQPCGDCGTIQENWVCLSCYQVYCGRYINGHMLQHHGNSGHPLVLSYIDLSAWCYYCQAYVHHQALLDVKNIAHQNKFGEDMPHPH

[3] = target: Protein cereblon/Histone deacetylase 4 (Homo sapiens) (UniProt P56524+Q96SW2); experiment: Induction of CRBN ubiquitin ligase-mediated HDAC4 degradation in human MCF7 cells assessed as decrease in HDAC4 levels at 5 uM after 12 hrs by immunoblotting analysis; procedure, shortened: as §1
[4] = target: T3, Protein cereblon/Histone deacetylase 2 (Homo sapiens) (UniProt Q92769+Q96SW2); experiment: Induction of CRBN ubiquitin ligase-mediated HDAC2 degradation in human MCF7 cells assessed as decrease in HDAC2 levels at 5 uM after 12 hrs by immunoblotting analysis; procedure, shortened: as §1
[5] = target: T2, Protein cereblon/Protein deacetylase HDAC6; experiment: Induction of CRBN ubiquitin ligase-mediated HDAC6 degradation in human MCF7 cells assessed as increase in acetylated alpha-tubulin levels at 1.1 to 10 uM after 12 hrs by immunoblotting analysis
Procedure, shortened: (§2)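 MCF-7 cells treated for 12 h across a range of 5 nM to 10 µM. Whole-cell lysate immunoblotted for HDAC6 and acetylated α-tubulin. Band intensities quantified by densitometry and curve-fitted to derive half-maximal degradation.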
Target sequence in this assay (Q96SW2 whole entry, looked up): as the sequence (Q96SW2 whole entry, looked up) above
Target sequence in this assay (Q9UBN7 whole entry, looked up): as the sequence (Q9UBN7 whole entry, looked up) above

[6] = target: T2, Protein cereblon/Protein deacetylase HDAC6; experiment: Induction of CRBN ubiquitin ligase-mediated HDAC6 degradation in human MM1S cells assessed as decrease in HDAC6 levels at =>80 nM after 6 hrs by immunoblotting analysis
Procedure, shortened: (§3)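 MM.1S cells treated for 6 h at a range of concentrations. Whole-cell lysate immunoblotted for HDAC6 and acetylated α-tubulin.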
Target sequence in this assay (Q96SW2 whole entry, looked up): as the sequence (Q96SW2 whole entry, looked up) above
Target sequence in this assay (Q9UBN7 whole entry, looked up): as the sequence (Q9UBN7 whole entry, looked up) above

[7] = target: T2, Protein cereblon/Protein deacetylase HDAC6; experiment: (§4) Induction of CRBN ubiquitin ligase-mediated HDAC6 degradation in human MCF7 cells assessed as decrease in HDAC6 levels at 2 uM preincubated for 1 hr with 100 nM pan-HDAC inhibitor N-hydroxy-8-(2-(4-methoxybenzylidene)hydrazinyl)-8-oxooctanamide followed by compound addition for 12 hrs by immunoblotting analysis
Procedure, shortened: (§5)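 MCF-7 cells pre-treated 1 h with pan-HDAC inhibitor (1 µM or 100 nM) or DMSO vehicle, then given 2 µM degrader or vehicle for 12 h. Whole-cell lysate immunoblotted for HDAC6 and acetylated α-tubulin.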
Target sequence in this assay (Q96SW2 whole entry, looked up): as the sequence (Q96SW2 whole entry, looked up) above
Target sequence in this assay (Q9UBN7 whole entry, looked up): as the sequence (Q9UBN7 whole entry, looked up) above

[8] = target: T2, Protein cereblon/Protein deacetylase HDAC6; experiment: Induction of CRBN ubiquitin ligase-mediated HDAC6 degradation in human MCF7 cells assessed as increase in acetylated alpha-tubulin levels at 2 uM at 2 uM preincubated for 1 hr with CRBN ligand pomalidomide followed by compound addition for 12 hrs by immunoblotting analysis
Procedure, shortened: (§6)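 MCF-7 cells pre-treated 1 h with 5 µM MG132, 5 µM pomalidomide or DMSO vehicle, then given 2 µM degrader or vehicle for 12 h. Whole-cell lysate immunoblotted for HDAC6 and acetylated α-tubulin.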
Target sequence in this assay (Q96SW2 whole entry, looked up): as the sequence (Q96SW2 whole entry, looked up) above
Target sequence in this assay (Q9UBN7 whole entry, looked up): as the sequence (Q9UBN7 whole entry, looked up) above

[9] = target: T2, Protein cereblon/Protein deacetylase HDAC6; experiment: Induction of CRBN ubiquitin ligase-mediated HDAC6 degradation in human MCF7 cells assessed as decrease in HDAC6 levels after 12 hrs by immunoblotting analysis; procedure, shortened: as §2
[10] = target: T3, Protein cereblon/Histone deacetylase 2 (Homo sapiens); experiment: Induction of CRBN ubiquitin ligase-mediated HDAC2 degradation in human MCF7 cells assessed as increase in acetylated H3 levels at 2 uM after 12 hrs by immunoblotting analysis
[11] = target: T2, Protein cereblon/Protein deacetylase HDAC6; experiment: Induction of CRBN ubiquitin ligase-mediated HDAC6 degradation in human MCF7 cells assessed as decrease in HDAC6 levels at 2 uM after 2 hrs by immunoblotting analysis
Procedure, shortened: (§7)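 Time course in MCF-7 cells: 2 µM degrader or DMSO vehicle for 0–8 h. Whole-cell lysate immunoblotted for HDAC6 and acetylated α-tubulin.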
Target sequence in this assay (Q96SW2 whole entry, looked up): as the sequence (Q96SW2 whole entry, looked up) above
Target sequence in this assay (Q9UBN7 whole entry, looked up): as the sequence (Q9UBN7 whole entry, looked up) above

[12] = target: T2, Protein cereblon/Protein deacetylase HDAC6; experiment: Induction of CRBN ubiquitin ligase-mediated HDAC6 degradation in human MCF7 cells assessed as decrease in HDAC6 levels at 2 uM preincubated for 1 hr with proteosome-inhibitor MG132 followed by compound addition for 12 hrs by immunoblotting analysis; procedure, shortened: as §6
[13] = target: T2, Protein cereblon/Protein deacetylase HDAC6; experiment: Induction of CRBN ubiquitin ligase-mediated HDAC6 degradation in human MCF7 cells assessed as increase in acetylated alpha-tubulin levels at 2 uM after 2 hrs by immunoblotting analysis; procedure, shortened: as §7
[14] = target: T2, Protein cereblon/Protein deacetylase HDAC6; experiment: Induction of CRBN ubiquitin ligase-mediated HDAC6 degradation in human MCF7 cells assessed as decrease in HDAC6 levels at 2 uM preincubated for 1 hr with CRBN ligand pomalidomide followed by compound addition for 12 hrs by immunoblotting analysis; procedure, shortened: as §6
[15] = target: T2, Protein cereblon/Protein deacetylase HDAC6; experiment: Induction of CRBN ubiquitin ligase-mediated HDAC6 degradation in human MM1S cells assessed as increase in acetylated alpha-tubulin levels at =>80 nM after 6 hrs by immunoblotting analysis; procedure, shortened: as §3
[16] = target: T1, Protein cereblon/Histone deacetylase 1 (Homo sapiens); experiment: Induction of CRBN ubiquitin ligase-mediated HDAC1 degradation in human MCF7 cells assessed as increase in acetylated H3 levels at 2 uM after 12 hrs by immunoblotting analysis
[17] = target: T2, Protein cereblon/Protein deacetylase HDAC6; experiment: Induction of CRBN ubiquitin ligase-mediated HDAC6 degradation in human MCF7 cells assessed as increase in acetylated alpha-tubulin levels at 2 uM preincubated for 1 hr with proteosome-inhibitor MG132 followed by compound addition for 12 hrs by immunoblotting analysis; procedure, shortened: as §6
[18] = target: T2, Protein cereblon/Protein deacetylase HDAC6; experiment: as §4, with “1 uM” for “100 nM”; procedure, shortened: as §5
[19] = target: T2, Protein cereblon/Protein deacetylase HDAC6; experiment: as §4, with “as increase” for “as decrease”, “in acetylated alpha-tubulin” for “in HDAC6”; procedure, shortened: as §5
[20] = target: Histone deacetylase (Homo sapiens) (UniProt Q13547+O15379+Q9UBN7+Q92769+Q9UQL6+Q8WUI4+Q9BY41+Q96DB2+P56524+Q9UKV0+Q969S8); experiment: Inhibition of HDAC in human MCF7 cells assessed as increase in acetylated H3 levels at 2 uM after 12 hrs by immunoblotting analysis

T1 sequence (Q13547 whole entry, looked up): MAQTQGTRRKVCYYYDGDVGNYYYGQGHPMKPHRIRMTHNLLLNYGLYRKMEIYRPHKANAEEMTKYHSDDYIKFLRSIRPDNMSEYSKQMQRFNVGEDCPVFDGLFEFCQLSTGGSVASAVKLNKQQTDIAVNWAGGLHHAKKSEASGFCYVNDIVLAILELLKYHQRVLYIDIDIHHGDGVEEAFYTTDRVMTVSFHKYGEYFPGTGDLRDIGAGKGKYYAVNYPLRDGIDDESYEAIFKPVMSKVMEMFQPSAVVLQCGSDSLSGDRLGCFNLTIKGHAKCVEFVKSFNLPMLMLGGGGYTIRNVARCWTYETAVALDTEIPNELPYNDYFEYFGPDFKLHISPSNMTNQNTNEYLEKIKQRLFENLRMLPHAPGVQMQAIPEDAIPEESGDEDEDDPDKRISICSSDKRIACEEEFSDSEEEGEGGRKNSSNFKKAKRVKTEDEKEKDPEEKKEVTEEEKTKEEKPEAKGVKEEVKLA
T1 sequence (Q96SW2 whole entry, looked up): as the sequence (Q96SW2 whole entry, looked up) above
Sequence of Protein cereblon/Histone deacetylase 4 (Homo sapiens) (P56524 whole entry, looked up): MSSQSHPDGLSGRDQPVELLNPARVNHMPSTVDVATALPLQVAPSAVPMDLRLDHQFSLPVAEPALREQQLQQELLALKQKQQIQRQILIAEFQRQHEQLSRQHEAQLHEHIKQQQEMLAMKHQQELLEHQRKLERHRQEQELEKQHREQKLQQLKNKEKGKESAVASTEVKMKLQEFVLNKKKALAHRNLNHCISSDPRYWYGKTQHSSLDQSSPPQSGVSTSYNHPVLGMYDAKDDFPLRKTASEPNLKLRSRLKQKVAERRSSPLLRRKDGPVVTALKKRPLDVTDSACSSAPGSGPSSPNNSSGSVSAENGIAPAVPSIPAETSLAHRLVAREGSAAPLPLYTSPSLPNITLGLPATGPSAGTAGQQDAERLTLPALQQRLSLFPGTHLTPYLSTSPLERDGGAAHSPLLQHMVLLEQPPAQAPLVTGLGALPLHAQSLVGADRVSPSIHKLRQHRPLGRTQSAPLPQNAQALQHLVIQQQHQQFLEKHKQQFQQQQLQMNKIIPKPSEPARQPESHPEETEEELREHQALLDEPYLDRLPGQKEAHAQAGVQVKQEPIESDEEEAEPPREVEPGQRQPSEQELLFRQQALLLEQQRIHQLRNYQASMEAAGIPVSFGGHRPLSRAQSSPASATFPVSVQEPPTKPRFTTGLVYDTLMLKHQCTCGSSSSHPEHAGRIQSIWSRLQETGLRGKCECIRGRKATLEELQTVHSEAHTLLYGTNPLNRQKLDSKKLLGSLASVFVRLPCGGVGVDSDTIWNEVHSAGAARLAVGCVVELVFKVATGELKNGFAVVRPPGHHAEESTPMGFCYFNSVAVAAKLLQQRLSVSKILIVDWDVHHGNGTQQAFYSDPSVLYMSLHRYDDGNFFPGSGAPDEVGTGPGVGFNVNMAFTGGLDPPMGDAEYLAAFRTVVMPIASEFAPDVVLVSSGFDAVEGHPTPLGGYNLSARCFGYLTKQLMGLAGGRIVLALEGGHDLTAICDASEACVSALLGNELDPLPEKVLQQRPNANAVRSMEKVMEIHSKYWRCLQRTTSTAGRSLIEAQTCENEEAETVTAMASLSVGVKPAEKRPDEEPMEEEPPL
Sequence of Protein cereblon/Histone deacetylase 4 (Homo sapiens) (Q96SW2 whole entry, looked up): as the sequence (Q96SW2 whole entry, looked up) above
T3 sequence (Q92769 whole entry, looked up): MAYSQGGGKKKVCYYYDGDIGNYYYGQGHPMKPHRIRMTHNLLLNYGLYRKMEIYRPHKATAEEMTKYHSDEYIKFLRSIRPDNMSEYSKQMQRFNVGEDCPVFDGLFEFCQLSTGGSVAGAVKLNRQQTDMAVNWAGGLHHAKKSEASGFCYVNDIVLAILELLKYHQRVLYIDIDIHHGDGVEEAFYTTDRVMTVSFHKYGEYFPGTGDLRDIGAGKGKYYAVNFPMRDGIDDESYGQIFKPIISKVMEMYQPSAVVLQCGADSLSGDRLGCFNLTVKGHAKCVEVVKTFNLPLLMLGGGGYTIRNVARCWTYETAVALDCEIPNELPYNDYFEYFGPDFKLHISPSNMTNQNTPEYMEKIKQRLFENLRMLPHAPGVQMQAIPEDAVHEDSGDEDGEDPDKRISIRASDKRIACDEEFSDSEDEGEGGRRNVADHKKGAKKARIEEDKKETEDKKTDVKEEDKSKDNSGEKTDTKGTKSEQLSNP
T3 sequence (Q96SW2 whole entry, looked up): as the sequence (Q96SW2 whole entry, looked up) above

Activity [1]: inactive | Activity [2]: Active | Activity [3]: inactive | Activity [4]: inactive
Compound: O=C(CCCCCCC(=O)N/N=C/c1ccc(OCCn2cc(CNc3cccc4c3C(=O)N(C3CCC(=O)NC3=O)C4=O)nn2)cc1)NO (centres undefined)

Activity [5]: Active | Activity [1]: inactive | Activity [6]: Active | Activity [7]: Active | Activity [8]: inactive | Activity [9]: Dose-dependent effect | DC50 [9]: 34 nM | Emax [9]: 70.5% | Activity [10]: Active | Activity [2]: Active | Activity [11]: Active | Activity [3]: inactive | Activity [12]: inactive | Activity [13]: Active | Activity [4]: inactive | Activity [14]: inactive | Activity [15]: Active | Activity [16]: Active | Activity [17]: inactive | Activity [18]: inactive | Activity [19]: Active
Compound: O=C(CCCCCCC(=O)N/N=C/c1ccc(OCCOCCOCCn2cc(CNc3cccc4c3C(=O)N(C3CCC(=O)NC3=O)C4=O)nn2)cc1)NO (centres undefined)

Activity [1]: inactive | Activity [2]: Active | Activity [3]: inactive | Activity [4]: inactive
Compound: O=C(CCCCCCC(=O)N/N=C/c1ccc(OCCOCCn2cc(CNc3cccc4c3C(=O)N(C3CCC(=O)NC3=O)C4=O)nn2)cc1)NO (centres undefined)

inhibition [20]: Active
Compound: COc1ccc(/C=N/NC(=O)CCCCCCC(=O)NO)cc1

Activity [1]: inactive | Activity [2]: Active | Activity [3]: inactive | Activity [4]: inactive
Compound: O=C(CCCCCCC(=O)N/N=C/c1ccc(OCCOCCOCCOCCn2cc(CNc3cccc4c3C(=O)N(C3CCC(=O)NC3=O)C4=O)nn2)cc1)NO (centres undefined)

— ChEMBL document CHEMBL4118247, “Development of the first small molecule histone deacetylase 6 (HDAC6) degraders” (Bioorg Med Chem Lett, 2018)
